From ChEMBL document CHEMBL3352584, “Novel DNA gyrase inhibiting spiropyrimidinetriones with a benzisoxazole scaffold: SAR and in vivo characterization” (J Med Chem, 2014)
≈ marks a conversion by molar mass, not a printed value.

What was measured:
[1] = test system: Streptococcus pneumoniae; assay: Antimicrobial activity against wild-type Streptococcus pneumoniae 548 by broth microdilution method; assay type: functional
Method in brief: (§1)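 Broth microdilution following CLSI guidelines. Values under 12.5 μM are averages of three or more replicates.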

[2] = molecular target: DNA gyrase (Escherichia coli, UniProt P0AES4+P0AES6); assay: Inhibition of Escherichia coli DNA gyrase using fluorescence-tagged DNA by fluorescenct polarization assay; assay type: protein-complex assay
Method in brief: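 E. coli DNA gyrase supercoiling assay. The read-out was differential binding of a fluorescence-tagged DNA to relaxed versus supercoiled DNA, giving IC50.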

[3] = Cmax in Wistar Hannover rat at 500 mg/kg, po dosed once daily for 14 days measured on day 14; assay type: ADME, organism-based; set-up: dose 500 mg/kg, route oral; conditions: in vivo
Method in brief: (§2)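 Wistar Hannover rats, 2 males and 2 females per dose, dosed orally once daily for 14 days at 250, 500 or 750 mg/kg/day. Vehicle was 0.2 M meglumine/20% hydroxypropyl-β-cyclodextrin. Blood was sampled on day 14 and exposure measured in blood. Animals were killed after sampling without necropsy.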

[4] = test system: Staphylococcus aureus; assay: Antimicrobial activity against methicillin-sensitive Staphylococcus aureus by broth microdilution method; assay type: functional; method in brief: as §1
[5] = Cmax in Wistar Hannover rat at 750 mg/kg, po dosed once daily for 14 days measured on day 14; assay type: ADME, organism-based; set-up: dose 750 mg/kg, route oral; conditions: in vivo; method in brief: as §2
[6] = test system: Streptococcus pneumoniae; assay: Antimicrobial activity against Streptococcus pneumoniae by broth microdilution method; assay type: functional; method in brief: as §1
[7] = Bioavailability in mouse at 3 mg/kg, iv or at 10 mg/kg, po by LC-MS/MS method; assay type: ADME, organism-based; conditions: in vivo
Method in brief: (§3)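 Male mice (CD-1) or male Wistar Hannover rats, three per experiment, given a 15 min iv infusion at 3 mg/kg or oral dosing at 10 mg/kg. Vehicle was DMA:TEG:saline 40/40/20 for mice and meglumine/cyclodextrin for rats. Serial jugular blood was taken over 0–24 h, plasma analysed by LC-MS/MS, and a noncompartmental analysis used. Mean values are given.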

[8] = test system: Staphylococcus aureus; assay: Antimicrobial activity against methicillin-sensitive Staphylococcus aureus ARC516 infected in immunocompetant mouse assessed as reduction in CFU at free AUC of 13 ug.hr/mL compound administered as single ip dose starting 2 hrs after infection relative to untreated control; assay type: functional
Method in brief: (§4)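 CD-1 mouse thighs were infected with mid-log S. aureus ARC516 at a target inoculum of 5 × 10⁵ CFU. Groups of five received IP compound in DMA:TEG:saline 40/40/20%, starting 2 h post-infection; a vehicle group served as control. Mice were killed 24 h after treatment start, and thigh homogenates were plated on tryptic soy agar (37 °C, overnight) for CFU/g. Free exposure was corrected for mouse plasma protein binding.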

[9] = test system: Streptococcus pneumoniae; assay: Antimicrobial activity against Streptococcus pneumoniae 2800 harboring GyrB K143I/T172A mutant by broth microdilution method; assay type: functional
[10] = test system: Haemophilus influenzae; assay: Antimicrobial activity against Haemophilus influenzae by broth microdilution method; assay type: functional; method in brief: as §1
[11] = Toxicity in po dosed Wistar Hannover rat administered as single dose; assay type: organism-based; conditions: in vivo
Method in brief: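 Single-dose oral phase in groups of three male Wistar Hannover rats, at doses up to 1000 mg/kg. Vehicle was 0.2 M meglumine/20% hydroxypropyl-β-cyclodextrin.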

[12] = test system: Staphylococcus aureus; assay: Antimicrobial activity against Staphylococcus aureus 2792 harboring wild-type GyrA and GyrB R144A mutant by broth microdilution method; assay type: functional
[13] = Clearance in rat at 3 mg/kg, iv or at 10 mg/kg, po by LC-MS/MS method; assay type: ADME, organism-based; conditions: in vivo; method in brief: as §3
[14] = test system: Staphylococcus aureus; assay: Inhibition of DNA synthesis in methicillin-sensitive Staphylococcus aureus by [3H]-thymidine incorporation assay; assay type: functional, organism-based
[15] = test system: Staphylococcus aureus; assay: Antimicrobial activity against Staphylococcus aureus 2375 harboring GyrA S84L mutant, GyrB R144A mutant and ParC S80Y/E84G/V693M mutant and ParE N141S mutant by broth microdilution method; assay type: functional
[16] = Fraction unbound in rat plasma at 10 uM after 16 hrs by LC-MS/MS analysis; assay type: ADME, cell-free
Method in brief: (§5)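 Compound at 10 μM in human, rat or mouse plasma, equilibrium dialysis against buffer at 37 °C for 16 h. Buffer and plasma concentrations measured by LC-MS/MS, and the free fraction taken from their ratio.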

[17] = test system: Streptococcus pneumoniae; assay: Antimicrobial activity against Streptococcus pneumoniae 2485 harboring GyrA S81F mutant, GyrB D160E/T329A mutant and ParC S79F mutant by broth microdilution method; assay type: functional
[18] = AUC in Wistar Hannover rat at 500 mg/kg, po dosed once daily for 14 days measured on day 14; assay type: ADME, organism-based; set-up: dose 500 mg/kg, route oral; conditions: plasma; method in brief: as §2
[19] = Bioavailability in rat at 3 mg/kg, iv or at 10 mg/kg, po by LC-MS/MS method; assay type: ADME, organism-based; conditions: in vivo; method in brief: as §3
[20] = test system: Staphylococcus aureus; assay: Antimicrobial activity against methicillin-resistant and quinolone-resistant Staphylococcus aureus by broth microdilution method; assay type: functional; method in brief: as §1
[21] = test system: Staphylococcus aureus; assay: Antimicrobial activity against methicillin-sensitive Staphylococcus aureus ARC516 infected in mouse at 3 to 100 mg/kg/day, ip starting 2 hrs after infection; assay type: functional, organism-based
Method in brief: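 CD-1 mouse thighs infected with mid-log S. aureus ARC516 at a target inoculum of 5 × 10⁵ CFU. Groups of five received ip compound in DMA:TEG:saline 40/40/20, either q24h or q6h, from 2 h post-infection. Mice were killed 24 h after treatment start and thigh homogenates plated on tryptic soy agar (37 °C overnight) for CFU/g. Neutropenia was induced with ip cyclophosphamide, 150 mg/kg on day −4 and 100 mg/kg on day −1.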

[22] = Fraction unbound in human plasma at 10 uM after 16 hrs by LC-MS/MS analysis; assay type: ADME, cell-free; method in brief: as §5
[23] = test system: Rattus norvegicus; assay: Toxicity in Wistar Hannover rat at 250 to 500 mg/kg, po administered once daily for 14 days; assay type: organism-based; set-up: dose 250-500 mg/kg, route oral; conditions: in vivo, 336 h
Method in brief: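 Repeat-dose oral study in Wistar Hannover rats, three males and three females per group, dosed once daily for 14 days at 0, 250, 500 or 750 mg/kg/day and necropsied on day 15. Endpoints were clinical signs, body weight, food intake, temperature, hematology, plasma chemistry, toxicokinetics, and gross and microscopic pathology.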

[24] = test system: Staphylococcus aureus; assay: Antimicrobial activity against methicillin-sensitive Staphylococcus aureus ARC516 infected in immunocompetant mouse assessed as reduction in CFU at AUC of 70 ug.hr/mL compound administered as single ip dose starting 2 hrs after infection relative to untreated control; assay type: functional; method in brief: as §4
[25] = test system: Staphylococcus aureus; assay: Inhibition of RNA synthesis in methicillin-sensitive Staphylococcus aureus by [3H]-uridine incorporation assay; assay type: functional, organism-based
[26] = Clearance in mouse at 3 mg/kg, iv or at 10 mg/kg, po by LC-MS/MS method; assay type: ADME, organism-based; conditions: in vivo; method in brief: as §3
[27] = test system: Staphylococcus aureus; assay: Antimicrobial activity against methicillin-sensitive Staphylococcus aureus ARC516 infected in immunosupressed mouse assessed as reduction in CFU at AUC of 120 ug.hr/mL compound administered as single ip dose starting 2 hrs after infection relative to untreated control; assay type: functional
Method in brief: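 Mice were made neutropenic with IP cyclophosphamide, 150 mg/kg at day −4 and 100 mg/kg at day −1. CD-1 thighs were then infected with mid-log S. aureus ARC516 (target 5 × 10⁵ CFU). Groups of five received IP compound in DMA:TEG:saline 40/40/20%, starting 2 h post-infection, alongside vehicle controls. At 24 h after treatment start, thigh homogenates were plated on tryptic soy agar (37 °C, overnight) for CFU/g.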

Work on `Cc1noc2c(F)c3c(cc12)CC1(C(=O)NC(=O)NC1=O)[C@H]1[C@H](C)O[C@H](C)CN31` yielded an MIC [1] of 4 µg/mL (≈ 9.94 µM), an IC50 [2] of 0.29 µM and a Cmax [3] of 440 µM. It also gave an MIC [4] of 1 µM (≈ 0.402 µg/mL), a Cmax [5] of 487 µM and an MIC [6] of 8.8 µM (≈ 3.54 µg/mL). For the same molecule, the bioavailability [7] was 58%, the “fold change (FC)” value [8] was 3 and the MIC [9] was 4 µg/mL (≈ 9.94 µM). For the same molecule, the MIC [10] was 1 µM (≈ 0.402 µg/mL), the MTD [11] was no more than 750 mg/kg and the MIC [12] was 0.5 µg/mL (≈ 1.24 µM). The clearance [13] was 32 mL/min/kg, the IC50 [14] was 0.06 µg/mL (≈ 0.149 µM) and the MIC [15] was 0.5 µg/mL (≈ 1.24 µM). The fraction unbound at 16 h, 10 µM [16] was 0.16, the MIC [17] was 2 µg/mL (≈ 4.97 µM) and the AUC at 336 h [18] was 4400 µM·h. The bioavailability [19] was 71%, the MIC [20] was 2 µM (≈ 0.805 µg/mL) and the Activity [21] was “Dose-dependent effect”. The fraction unbound at 16 h, 10 µM [22] was 0.094, the Activity [23] was “Non-toxic” and the “fold change (FC)” value [24] was 3. The IC50 [25] was 5 µg/mL (≈ 12.4 µM), the clearance [26] was 38 mL/min/kg and the “fold change (FC)” value [27] was 3.
